ChEMBL document CHEMBL1157933, “The anti-cancer, anti-inflammatory and tuberculostatic activities of a series of 6,7-substituted-5,8-quinolinequinones” (Bioorg Med Chem, 2010)
In brackets after ≈: the same amount, converted by molar mass.

Test system: Mycobacterium tuberculosis
Experiment: Antitubercular activity against Mycobacterium bovis BCG after 7 days by alamar blue assay
Type: functional
Conditions: variant bovis BCG, 168 h
How it was run: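 Frozen BCG stock thawed, lightly sonicated, diluted in Dubos broth/OADC to 4 × 10^4 bacteria/well; compounds at varied concentrations in PBS/2.5-5% DMSO, 37 °C for 7 days, then Alamar Blue 24 h. Ethambutol control; triplicate.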

| SMILES | MIC [µg/mL] |
| --- | --- |
| Cc1ccc(S(=O)(=O)C2=C(S(=O)(=O)c3ccc(C)cc3)C(=O)c3ncccc3C2=O)cc1 | 6.3 (≈ 13.5 µM) |
| Cc1ccc2c(n1)C(=O)C(Cl)=C(NCCBr)C2=O | 12.5 (≈ 37.9 µM) |
| O=C1C(Cl)=C(NCCCl)C(=O)c2ncccc21 | 12.5 (≈ 46.1 µM) |
| CNC1=C([S+](C)[O-])C(=O)c2cccnc2C1=O (stereo unspecified) | > 50 |
| Oc1c(Sc2ccccc2)c(Sc2ccccc2)c(O)c2ncccc12 | 25 (≈ 66.2 µM) |
| O=C1C(NCCCl)=C(Cl)C(=O)c2ncccc21 | 6.3 (≈ 23.2 µM) |
| CSC1=C(N)C(=O)c2cccnc2C1=O | 6.3 (≈ 28.6 µM) |
| CNC1=C(Cl)C(=O)c2cccnc2C1=O | 12.5 (≈ 56.1 µM) |
| Cc1ccc2c(n1)C(=O)C(Cl)=C(Cl)C2=O | 6.3 (≈ 26 µM) |
| CNC1=C(SC)C(=O)c2cccnc2C1=O | > 50 |
| O=C1C2=C(NCCS2)C(=O)c2ncccc21 | 6.3 (≈ 27.1 µM) |
| CSC1=C(SC)C(=O)c2ncccc2C1=O | 6.3 (≈ 25.1 µM) |
| Cc1ccc2c(n1)C(=O)C(NCCBr)=C(Cl)C2=O | 12.5 (≈ 37.9 µM) |
| C[S+]([O-])C1=C(N)C(=O)c2cccnc2C1=O (stereo unspecified) | 1.56 (≈ 6.6 µM) |
| CNC1=C(Cl)C(=O)c2ncccc2C1=O | 12.5 (≈ 56.1 µM) |
| Cc1ccc(S(=O)(=O)C2=C(Cl)C(=O)c3ncccc3C2=O)cc1 | > 50 |
| O=C1C(NCCBr)=C(Cl)C(=O)c2ncccc21 | 3.13 (≈ 9.92 µM) |
| CS(=O)(=O)C1=C(N)C(=O)c2cccnc2C1=O | 25 (≈ 99.1 µM) |
| O=C1c2cccnc2C(=O)C2SCCNC12 (stereo unspecified) | 6.3 (≈ 26.9 µM) |
| O=C1C(Cl)=C(NCCBr)C(=O)c2ncccc21 | 6.3 (≈ 20 µM) |
| CNC1=C([S+](C)[O-])C(=O)c2ncccc2C1=O (stereo unspecified) | 25 (≈ 99.9 µM) |
| CNC1=C(Sc2ccccc2)C(=O)c2cccnc2C1=O | 12.5 (≈ 42.2 µM) |
| CNC1=C(SC)C(=O)c2ncccc2C1=O | 12.5 (≈ 53.4 µM) |
| O=C1C(Sc2ccccc2)=C(Sc2ccccc2)C(=O)c2ncccc21 | > 50 |
| O=C1C(NC(c2ccccc2)c2ccccc2)=C(Cl)C(=O)c2ncccc21 | 6.3 (≈ 16.8 µM) |
| CNC1=C(Sc2ccccc2)C(=O)c2ncccc2C1=O | 12.5 (≈ 42.2 µM) |
